Assays:
[1] = tested on: NCI-H292; test: Antiproliferative activity against human NCI-H292 cells assessed as inhibition of cell viability after 24 hrs by MTT assay; assay type: functional, cell-based; settings: NCI-H292, 24 h
Outline: (§1)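 Cells grown to 50–70% confluence (RWPE1 in K-SFM with pituitary extract and EGF; the other lines in RPMI 1640 with 10% FBS), 5% CO2, 37 °C. Treated for 24 h with DMSO vehicle, compounds, or cisplatin as positive control. MTT (5 mg/mL) added for 4 h, formazan dissolved in DMSO, absorbance read at 570 nm. Viability taken relative to untreated cells after blank subtraction, IC50 fitted from % viability, at least three experiments.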

[2] = Antiproliferative activity against human PC3 cells assessed as inhibition of cell viability after 24 hrs by MTT assay; assay type: functional, cell-based; settings: PC-3, 24 h; outline: as §1
[3] = tested on: DU-145; test: Antiproliferative activity against human DU145 cells assessed as inhibition of cell viability after 24 hrs by MTT assay; assay type: functional, cell-based; settings: DU-145, 24 h; outline: as §1
[4] = tested on: K562; test: Antiproliferative activity against human K562 cells assessed as inhibition of cell viability after 24 hrs by MTT assay; assay type: functional, cell-based; settings: K562, 24 h; outline: as §1
[5] = tested on: A549; test: Antiproliferative activity against human A549 cells assessed as inhibition of cell viability after 24 hrs by MTT assay; assay type: functional, cell-based; settings: A549, 24 h; outline: as §1
[6] = tested on: NCI-H1299; test: Antiproliferative activity against human NCI-H1299 cells assessed as inhibition of cell viability after 24 hrs by MTT assay; assay type: functional, cell-based; settings: NCI-H1299, 24 h; outline: as §1
[7] = tested on: NCI-H446; test: Antiproliferative activity against human NCI-H446 cells assessed as inhibition of cell viability after 24 hrs by MTT assay; assay type: functional, cell-based; settings: NCI-H446, 24 h; outline: as §1
[8] = Antiproliferative activity against human RWPE1 cells assessed as inhibition of cell viability after 24 hrs by MTT assay; assay type: cell-based; settings: RWPE-1, 24 h; outline: as §1
[9] = Antiproliferative activity against HBE cells assessed as inhibition of cell viability after 24 hrs by MTT assay; assay type: cell-based; settings: Homo sapiens; outline: as §1

Structure (SMILES) | IC50 [1] | IC50 [2] | IC50 [3] | IC50 [4] | IC50 [5] | IC50 [6] | IC50 [7] | IC50 [8] | IC50 [9]
C=C[C@]1(C)CC[C@H]2[C@]3(C)CCCC(C)(C)[C@H]3[C@@H]3C[C@@]2(O1)C(=O)O3 | 10.7 µM | 20 µM | 18.9 µM | 34 µM | 21.5 µM | 21.9 µM | 16.7 µM | 26.4 µM | 53.2 µM
CC(C)[C@H]1CC[C@]2(C)C[C@]3(O)C(=CC(=O)[C@H]3C)[C@@H](C)CC[C@@H]12 [ANADENSIN] | 39.9 µM | > 40 µM | > 40 µM | > 40 µM | > 40 µM | 27 µM | > 40 µM | > 40 µM | > 40 µM
